# IMP-1 inh = inhibitors of Pseudomonas aeruginosa IMP-1 metallo-beta-lactamase. AID 1556. purified IMP-1, nitrocefin hydrolysis, epi-absorbance fluorescence. inhibition, % at 5.6 µM. 290,000 compounds, 0.45% hits;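 active = inhibition above the mean plus 3 SD of all compounds in the same screening run, cut at about 4.5% in these data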
#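 Material – recombinant IMP-1 enzyme, purified · Amount – IMP-1 0.2 nM before substrate addition · Medium – HEPES buffer pH 7.1 with ZnSO4 and Brij 35 · Timing – 25 °C, 15 min preincubation, 25 min reaction · Measured by – plate fluorescence quenching by hydrolysis product, ex 480/em 530 nm · Read-out – percent enzyme inhibition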
# PHOSPHO1 inh = inhibitors of human PHOSPHO1 phosphatase; recombinant PHOSPHO1, absorbance phosphatase assay; 290,000 compounds, 1.1% hits; Q8TCT1; inhibition, % at 13.3 µM; in the data active = inhibition above about 60%
# Target sequence (Q8TCT1 whole entry, looked up): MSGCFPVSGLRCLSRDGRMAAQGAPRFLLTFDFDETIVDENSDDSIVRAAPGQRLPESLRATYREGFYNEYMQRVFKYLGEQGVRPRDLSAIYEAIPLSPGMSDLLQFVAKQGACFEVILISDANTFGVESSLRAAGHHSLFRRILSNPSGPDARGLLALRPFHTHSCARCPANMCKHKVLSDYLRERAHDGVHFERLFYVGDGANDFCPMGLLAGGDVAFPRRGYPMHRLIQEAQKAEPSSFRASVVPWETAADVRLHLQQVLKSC
# VIM-2 inhibitor = blocks Pseudomonas aeruginosa VIM-2 metallo-beta-lactamase. purified VIM-2, nitrocefin hydrolysis, epi-absorbance fluorescence. inhibition, % at 5.6 µM. 290,000 compounds, 0.89% hits. AID 1527;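 active = inhibition above the mean of all tested compounds plus 3 SD, cutoff set per screening run, cut at about 7.5% in these data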;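 also: red hydrolysis product quenches plate fluorescence so inhibitors raise well fluorescence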
# PvdQ acylase = blocks Pseudomonas aeruginosa PvdQ acylase activity; AID 488965; 340,000 compounds, 0.063% hits; inhibition, % at 10 µM; purified PvdQ acylase, fluorescence plate reader; in the data active = inhibition above about 30%, passing the limit was not always enough
# CR mimetic SO = yeast age-related superoxide inhibition as caloric restriction mimetic; S. cerevisiae aged cells, superoxide DHE fluorescence; hits give low values; superoxide response (% of plate mean), % at 10 µM; 330,000 compounds, 0.18% hits; AID 2690;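 active = superoxide response under a set limit, about three screen SD below normal, cut at about 65% in these data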;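 also: yeast aged for seven days with compound at 30 °C before DHE staining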
# Numbers stand for hits; - = inactive; . = no result given. Most compounds without a hit are left out; they make up all but 2.2% or so of the library.
SMILES,IMP-1 inh,PHOSPHO1 inh,VIM-2 inhibitor,PvdQ acylase,CR mimetic SO
C=CCNC(=S)NNC(=O)c1cccn(Cc2ccc(Cl)c(Cl)c2)c1=O,-,78.5,-,-,-
Cc1ccc(-c2nc(CS(=O)CC(=O)NC3CCCCC3)c(C)o2)cc1 (stereo not drawn),-,-,-,-,-
O=C(NC12CC3CC(CC(C3)C1)C2)c1ccc([N+](=O)[O-])cc1,-,-,-,-,-
Cc1sc2c(c1C)C(O)=C(C(=O)Nc1ccccc1)S(=O)(=O)N2C,4.6,-,-,-,-
Cc1ccc(CSc2sc(C(=O)c3ccccc3)c(N)c2C#N)cc1,-,96.6,-,-,-
NNC(=O)c1snnc1-c1ccccc1,-,-,-,-,-
CCCCN1C[C@H](COC(=O)CCC)Oc2cccc(F)c2S1(=O)=O,.,.,.,-,.
CCN(CC)S(=O)(=O)c1ccc(N2CCOCC2)c(NC(=S)NC(=O)c2ccco2)c1,-,-,-,-,-
N#CC(OC(=O)c1ccccc1)c1cccc([N+](=O)[O-])c1 (stereo not drawn),.,.,.,72,.
COC(=O)CSc1ccc2nnc(-c3ccc(OC)c(OC)c3)n2n1,-,-,-,-,-
COc1ccc(CCN2C(=O)CC(C(C)c3ccccc3)C2=O)cc1OC (stereo not drawn),24,-,-,-,-
O=C(Nc1cccc2c1C(=O)NC2=O)c1cccc(N2C(=O)CCC2=O)c1,8.8,-,-,-,-
S=c1sc2ccccc2n1CCc1ccncc1,.,.,.,-,-
O=C(CSc1nnc(NC(=O)c2c(F)cccc2F)s1)Nc1ccc(F)cc1,-,-,-,-,-
CCc1[nH]nc2c1C1(CCN(C(=O)OCc3ccccc3)CC1)C(C#N)=C(N)O2,-,-,10.7,-,-
CCOc1ccc(S(=O)(=O)Nc2cc(Sc3ncn[nH]3)c3oc(=O)sc3c2)cc1,-,102.9,-,.,-
O=C(NCc1nc2ccccc2[nH]1)C1=C[C@@H](c2ccc(C(F)(F)F)cc2)C[C@@H](OCc2ccc(CO)cc2)O1,.,.,.,-,-
CN1C(=O)c2cccc3c(S(=O)(=O)Nc4ccc(O)c(C(=O)O)c4)ccc1c23,-,-,11.6,-,-
Cc1ccc(S(=O)(=O)N2CCN(C(=O)CC3CCCC3)CC2)cc1,4.5,-,-,-,-
Cc1[nH]c(=S)c(C#N)c(-c2ccco2)c1C(=O)N(C)C,-,60.9,-,-,-
O=C(c1ccco1)N1CCC(c2nc3c(nnn3Cc3ccc(F)cc3)c(=O)[nH]2)CC1,-,-,-,-,-
Cc1cc(C)c2c(n1)nn1c(NCCOCCO)cc(C)nc21,-,-,-,-,-
N#Cc1c2c(c(=S)n(-c3ccccc3)c1N)CCCC2,-,61.1,-,-,-
Cc1cc(-n2c(C)cc(C(=O)CSc3ccc4c(c3)OCCO4)c2C)no1,-,71.1,-,-,-
CC1CCN(C(=O)CCC(=O)Nc2nnc(C(F)(F)F)s2)CC1,-,-,-,-,-
SMILES,IMP-1 inh,PHOSPHO1 inh,VIM-2 inhibitor,PvdQ acylase,CR mimetic SO
Cn1cc(S(=O)(=O)N2CCNCC2)cc1C(N)=O,.,.,.,-,-
Oc1ccc(CN2CCCCC2)c2cccnc12,-,-,-,-,-
C[C@H](NC(=O)[C@@H]1CSC2c3ccccc3C(=O)N21)C(=O)NCc1c(F)cccc1Cl (stereo partly drawn),-,-,-,-,-
COC(=O)c1cc(-c2ccc(Br)cc2)on1,-,-,-,92,-
Cc1[nH]c(C)c(S(=O)(=O)Nc2cccc(Cl)c2C)c1C(=O)N1CCCC1,-,-,-,-,-
O=C(c1cc(COc2ccc3ncccc3c2)on1)N1CCC(O)CC1,-,61.5,-,-,-
CC(OC(=O)CNC(=O)c1ccc2ccccc2c1)C(=O)N(C)C1CCCCC1 (stereo not drawn),.,.,.,-,-
CCc1ccc(Nc2n[n+](-c3ccccc3)c(-c3ccc(N(CC)CC)cc3)s2)cc1,7.9,-,-,-,-
Cc1ccccc1OC(=O)n1c(=S)oc2cc(Cl)ccc21,-,102.7,-,-,-
Cc1ccc(C)c(C(=O)CCC(=O)OCn2nnc3ccccc3c2=O)c1,.,.,.,-,-
CCOC(=O)C1=C(COC(=O)c2ccc([N+](=O)[O-])o2)NC(=O)NC1C (stereo not drawn),.,.,.,-,-
CCOc1ccc2oc(C(=O)N(CCOC)c3c(N)n(CC(C)C)c(=O)[nH]c3=O)c(C)c2c1,.,.,.,-,-
COc1ccc(-n2c(-c3ccc(Br)cc3)c[n+]3c2CCCCC3)cc1,-,68.1,-,-,-
O=[N+]([O-])c1ccccc1/C=N/n1c(C2CCCCC2)n[nH]c1=S,-,-,-,-,-
Cc1ccc(NC(=O)c2ccc([N+](=O)[O-])s2)cc1S(=O)(=O)N1CCOCC1,.,.,.,-,-
Cc1c(C(=O)N(Cc2ccccc2)C(C)C)oc2ccc(S(=O)(=O)N3CCOCC3)cc12,-,-,-,-,-
O=C(CSc1n[nH]c(-c2ccncc2)n1)NC1CCS(=O)(=O)C1 (stereo not drawn),-,98,-,-,-

# Compound activity (PubChem)
